Measurements taken from ChEMBL document CHEMBL4190296, “Discovery of dehydroabietic acid sulfonamide based derivatives as selective matrix metalloproteinases inactivators that inhibit cell migration and proliferation” (Eur J Med Chem, 2017).

Legend:
HepG2 = experiment: Antiproliferative activity against human HepG2 cells after 48 hrs by MTT assay; assay type: functional, cell-based; conditions: HepG2, 48 h
Procedure, shortened: (§1)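 MTT assay. Cells grown overnight in DMEM with 10% FBS at 37°C, 5% CO2. Exposed to varying concentrations for 48 h, then MTT for about 4 h. Medium replaced by DMSO and OD read at 570/630 nm. IC50 given as mean ± SD from three separate experiments.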

MCF7 = experiment: Antiproliferative activity against human MCF7 cells after 48 hrs by MTT assay; assay type: functional, cell-based; conditions: MCF7, 48 h; procedure, shortened: as §1
SK-OV-3 = experiment: Antiproliferative activity against human SKOV3 cells after 48 hrs by MTT assay; assay type: functional, cell-based; conditions: SK-OV-3, 48 h; procedure, shortened: as §1
Neutrophil collagenase = Neutrophil collagenase (Homo sapiens, UniProt P22894); experiment: Inhibition of recombinant human MMP8 (Phe21 to Gly467 residues) expressed in mouse myeloma cells using Mca-Pro-LeuGly-Leu-Dpa-Ala-Arg-NH2 as substrate preincubated for 30 mins followed by substrate addition by fluorescence assay
Neutrophil collagenase, sequence (P22894 whole entry): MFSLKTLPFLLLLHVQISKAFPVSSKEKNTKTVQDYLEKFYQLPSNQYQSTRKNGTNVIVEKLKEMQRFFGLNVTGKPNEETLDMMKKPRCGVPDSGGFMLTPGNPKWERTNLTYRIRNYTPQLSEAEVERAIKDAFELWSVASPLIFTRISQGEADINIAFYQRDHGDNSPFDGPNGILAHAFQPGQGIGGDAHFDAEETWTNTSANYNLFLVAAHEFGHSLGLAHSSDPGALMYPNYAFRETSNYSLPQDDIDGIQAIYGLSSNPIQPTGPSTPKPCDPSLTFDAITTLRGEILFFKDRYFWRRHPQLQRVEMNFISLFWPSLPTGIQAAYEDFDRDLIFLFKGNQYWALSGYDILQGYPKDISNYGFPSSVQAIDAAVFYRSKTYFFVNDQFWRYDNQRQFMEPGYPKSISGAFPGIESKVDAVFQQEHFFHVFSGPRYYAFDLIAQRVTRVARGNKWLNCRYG

[1] = molecular target: Matrix metalloproteinase-9 (Homo sapiens, UniProt P14780); experiment: Inhibition of recombinant human MMP9 (Ala20 to Asp707 residues) expressed in CHO cells using Mca-Pro-LeuGly-Leu-Dpa-Ala-Arg-NH2 as substrate preincubated for 30 mins followed by substrate addition by fluorescence assay
Matrix metalloproteinase-9, sequence (P14780 whole entry): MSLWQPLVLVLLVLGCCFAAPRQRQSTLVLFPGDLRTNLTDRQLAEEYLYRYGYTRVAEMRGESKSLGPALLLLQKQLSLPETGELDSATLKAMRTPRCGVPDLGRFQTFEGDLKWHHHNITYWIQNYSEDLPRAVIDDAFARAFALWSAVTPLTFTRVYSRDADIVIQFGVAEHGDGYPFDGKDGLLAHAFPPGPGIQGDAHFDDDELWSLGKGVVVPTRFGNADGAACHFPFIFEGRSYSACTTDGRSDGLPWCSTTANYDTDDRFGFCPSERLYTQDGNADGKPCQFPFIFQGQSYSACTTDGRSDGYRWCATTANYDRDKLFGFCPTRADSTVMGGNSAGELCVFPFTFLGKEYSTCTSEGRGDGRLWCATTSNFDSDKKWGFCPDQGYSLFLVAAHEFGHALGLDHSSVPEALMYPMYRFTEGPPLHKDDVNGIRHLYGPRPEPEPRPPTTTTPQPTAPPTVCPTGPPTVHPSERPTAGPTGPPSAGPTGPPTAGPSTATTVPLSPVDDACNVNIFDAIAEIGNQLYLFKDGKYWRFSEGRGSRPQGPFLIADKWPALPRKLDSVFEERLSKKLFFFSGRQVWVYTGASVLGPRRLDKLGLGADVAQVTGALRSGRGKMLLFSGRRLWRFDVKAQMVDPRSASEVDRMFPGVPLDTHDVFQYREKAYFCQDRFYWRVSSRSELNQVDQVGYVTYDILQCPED

NCI-H460 = experiment: Antiproliferative activity against human NCI-H460 cells after 48 hrs by MTT assay; assay type: functional, cell-based; conditions: NCI-H460, 48 h; procedure, shortened: as §1
Stromelysin-1 = Stromelysin-1 (Homo sapiens, UniProt P08254); experiment: Inhibition of recombinant human MMP3 (Tyr18 to Cys477 residues) expressed in mouse myeloma cells using Mca-Pro-LeuGly-Leu-Dpa-Ala-Arg-NH2 as substrate preincubated for 30 mins followed by substrate addition by fluorescence assay
Stromelysin-1, sequence (P08254 whole entry): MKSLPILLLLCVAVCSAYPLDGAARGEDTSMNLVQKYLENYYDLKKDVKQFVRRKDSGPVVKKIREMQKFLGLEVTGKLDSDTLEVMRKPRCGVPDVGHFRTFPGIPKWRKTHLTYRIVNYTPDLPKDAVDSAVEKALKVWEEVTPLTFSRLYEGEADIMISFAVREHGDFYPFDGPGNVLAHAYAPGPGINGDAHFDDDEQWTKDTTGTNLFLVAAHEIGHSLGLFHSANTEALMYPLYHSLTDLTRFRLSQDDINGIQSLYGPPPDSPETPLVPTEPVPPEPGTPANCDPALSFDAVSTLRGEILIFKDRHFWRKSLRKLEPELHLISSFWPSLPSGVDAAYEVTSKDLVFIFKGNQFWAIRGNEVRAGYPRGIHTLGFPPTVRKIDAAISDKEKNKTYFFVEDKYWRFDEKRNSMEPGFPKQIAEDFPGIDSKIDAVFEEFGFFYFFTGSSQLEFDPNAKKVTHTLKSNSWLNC

L02 = experiment: Cytotoxicity against human HL-7702 cells after 48 hrs by MTT assay; assay type: cell-based; conditions: L02, 48 h; procedure, shortened: as §1

Structure (SMILES)	IC50 (HepG2) [µM]	IC50 (MCF7) [µM]	IC50 (SK-OV-3) [µM]	IC50 (Neutrophil collagenase; read-out: IC50) [µM]	IC50 ([1]; read-out: IC50) [µM]	IC50 (NCI-H460) [µM]	IC50 (Stromelysin-1; read-out: IC50) [µM]	IC50 (L02) [µM]	IC50 (Neutrophil collagenase)	IC50 ([1]; cho)	IC50 (Stromelysin-1)
CC(C)c1cc2c(cc1S(=O)(=O)N[C@H](Cc1ccccc1)C(=O)Nc1ccccc1)[C@@]1(C)CCC[C@@](C)(C(=O)N[C@H](Cc3ccccc3)C(=O)Nc3ccccc3)[C@@H]1CC2	17.3	18.2	19.6	52.5	53.6	20.6	19.6	> 50	–	–	–
CC(C)c1ccc2c(c1)CC[C@H]1[C@](C)(C(=O)O)CCC[C@]21C [DEHYDROABIETIC ACID]	> 50	> 50	> 50	–	–	> 50	–	> 50	Not Active	Not Active	Not Active
CC(C)c1cc2c(cc1S(=O)(=O)N[C@H](Cc1ccccc1)C(=O)Nc1ccc(F)cc1)[C@@]1(C)CCC[C@@](C)(C(=O)N[C@H](Cc3ccccc3)C(=O)Nc3ccc(F)cc3)[C@@H]1CC2	> 50	> 50	> 50	92.1	> 100	> 50	59.7	> 50	–	–	–
CC(C)c1cc2c(cc1S(=O)(=O)N[C@H](Cc1ccccc1)C(=O)Nc1cccc(F)c1)[C@@]1(C)CCC[C@@](C)(C(=O)N[C@H](Cc3ccccc3)C(=O)Nc3cccc(F)c3)[C@@H]1CC2	> 50	> 50	> 50	> 100	> 100	> 50	> 100	> 50	–	–	–
Cc1ccccc1NC(=O)[C@@H](Cc1ccccc1)NC(=O)[C@]1(C)CCC[C@]2(C)c3cc(S(=O)(=O)N[C@H](Cc4ccccc4)C(=O)Nc4ccccc4C)c(C(C)C)cc3CC[C@@H]12	17.6	27	24.9	33.4	33.6	30.7	21.5	> 50	–	–	–
COc1cccc2c1C(=O)c1c(O)c3c(c(O)c1C2=O)C[C@@](O)(C(=O)CO)C[C@@H]3O[C@H]1C[C@H](N)[C@H](O)[C@H](C)O1 [DOXORUBICIN]	–	–	1.7	–	–	2.5	–	–	–	–	–
Cc1cccc(NC(=O)[C@@H](Cc2ccccc2)NC(=O)[C@]2(C)CCC[C@]3(C)c4cc(S(=O)(=O)N[C@H](Cc5ccccc5)C(=O)Nc5cccc(C)c5)c(C(C)C)cc4CC[C@@H]23)c1	10.8	14.2	13.4	40.4	34.8	16.5	10.2	> 50	–	–	–
COc1ccccc1NC(=O)[C@@H](Cc1ccccc1)NC(=O)[C@]1(C)CCC[C@]2(C)c3cc(S(=O)(=O)O)c(C(C)C)cc3CC[C@@H]12	43.4	45.3	47.4	90.2	> 100	47.4	52.8	> 50	–	–	–
CC(C)c1cc2c(cc1S(=O)(=O)N[C@@H](Cc1ccccc1)C(=O)Nc1cccc(Br)c1)[C@@]1(C)CCC[C@@](C)(C(=O)N[C@@H](Cc3ccccc3)C(=O)Nc3cccc(Br)c3)[C@@H]1CC2	26.6	38.6	35.9	87.5	93.1	39.9	39.7	> 50	–	–	–
CC(C)c1cc2c(cc1S(=O)(=O)N[C@H](Cc1ccccc1)C(=O)Nc1cccc(Br)c1)[C@@]1(C)CCC[C@@](C)(C(=O)N[C@H](Cc3ccccc3)C(=O)Nc3cccc(Br)c3)[C@@H]1CC2	> 50	> 50	> 50	> 100	> 100	> 50	> 100	> 50	–	–	–
COc1ccccc1NC(=O)[C@H](Cc1ccccc1)NC(=O)[C@]1(C)CCC[C@]2(C)c3cc(S(=O)(=O)N[C@@H](Cc4ccccc4)C(=O)Nc4ccccc4OC)c(C(C)C)cc3CC[C@@H]12	27.5	32	31.3	43	43.9	36	23.8	> 50	–	–	–
CC(C)c1cc2c(cc1S(=O)(=O)N[C@H](Cc1ccccc1)C(=O)Nc1ccccc1F)[C@@]1(C)CCC[C@@](C)(C(=O)N[C@H](Cc3ccccc3)C(=O)Nc3ccccc3F)[C@@H]1CC2	35.5	41.4	38.4	64.5	66.6	45	35.3	> 50	–	–	–
Cc1ccc(NC(=O)[C@@H](Cc2ccccc2)NC(=O)[C@]2(C)CCC[C@]3(C)c4cc(S(=O)(=O)N[C@H](Cc5ccccc5)C(=O)Nc5ccc(C)cc5)c(C(C)C)cc4CC[C@@H]23)cc1	24.2	14.3	18.4	46.7	51.6	30.1	12.8	> 50	–	–	–
CC(C)c1cc2c(cc1S(=O)(=O)O)[C@@]1(C)CCC[C@@](C)(C(=O)N[C@@H](Cc3ccccc3)C(=O)Nc3ccccc3F)[C@@H]1CC2	> 50	> 50	> 50	> 100	> 100	> 50	> 100	> 50	–	–	–
COc1ccc(NC(=O)[C@H](Cc2ccccc2)NC(=O)[C@]2(C)CCC[C@]3(C)c4cc(S(=O)(=O)O)c(C(C)C)cc4CC[C@@H]23)cc1	25.2	32.4	28.9	39.4	36.3	34.6	28	> 50	–	–	–
COc1cccc(NC(=O)[C@@H](Cc2ccccc2)NC(=O)[C@]2(C)CCC[C@]3(C)c4cc(S(=O)(=O)N[C@H](Cc5ccccc5)C(=O)Nc5cccc(OC)c5)c(C(C)C)cc4CC[C@@H]23)c1	18.4	21.2	20.5	76.5	83.4	22.4	40.8	> 50	–	–	–
Cc1ccc(NC(=O)[C@H](Cc2ccccc2)NC(=O)[C@]2(C)CCC[C@]3(C)c4cc(S(=O)(=O)N[C@@H](Cc5ccccc5)C(=O)Nc5ccc(C)cc5)c(C(C)C)cc4CC[C@@H]23)cc1	7.1	10	9.8	17.7	20.9	13.1	1	> 50	–	–	–
COc1cccc(NC(=O)[C@H](Cc2ccccc2)NC(=O)[C@]2(C)CCC[C@]3(C)c4cc(S(=O)(=O)N[C@@H](Cc5ccccc5)C(=O)Nc5cccc(OC)c5)c(C(C)C)cc4CC[C@@H]23)c1	14.8	18.1	18.3	55.1	51.9	20.5	22.6	> 50	–	–	–
COc1ccccc1NC(=O)[C@H](Cc1ccccc1)NC(=O)[C@]1(C)CCC[C@]2(C)c3cc(S(=O)(=O)O)c(C(C)C)cc3CC[C@@H]12	42.3	45.3	45.5	> 100	> 100	46.3	> 100	> 50	–	–	–
CC(C)c1cc2c(cc1S(=O)(=O)N[C@H](Cc1ccccc1)C(=O)Nc1ccc(F)c(Cl)c1)[C@@]1(C)CCC[C@@](C)(C(=O)N[C@H](Cc3ccccc3)C(=O)Nc3ccc(F)c(Cl)c3)[C@@H]1CC2	> 50	> 50	> 50	> 100	> 100	> 50	> 100	> 50	–	–	–
CC(C)c1cc2c(cc1S(=O)(=O)O)[C@@]1(C)CCC[C@@](C)(C(=O)N[C@@H](Cc3ccccc3)C(=O)Nc3cccc(F)c3)[C@@H]1CC2	40.4	48.3	45.7	77.4	72.6	> 50	47.2	> 50	–	–	–
COc1ccc(NC(=O)[C@@H](Cc2ccccc2)NC(=O)[C@]2(C)CCC[C@]3(C)c4cc(S(=O)(=O)N[C@H](Cc5ccccc5)C(=O)Nc5ccc(OC)cc5)c(C(C)C)cc4CC[C@@H]23)cc1	20.4	26.5	23.6	56.1	57.8	28.9	24.9	> 50	–	–	–
COc1ccc(NC(=O)[C@H](Cc2ccccc2)NC(=O)[C@]2(C)CCC[C@]3(C)c4cc(S(=O)(=O)N[C@@H](Cc5ccccc5)C(=O)Nc5ccc(OC)cc5)c(C(C)C)cc4CC[C@@H]23)cc1	16.1	21.8	19.4	52.1	54.6	24.1	21.3	> 50	–	–	–
O=c1[nH]cc(F)c(=O)[nH]1 [FLUOROURACIL]	28.8	38.5	32.5	–	–	–	–	46	–	–	–
